# Reference: paper PMC8753134 (Research and Practice in Thrombosis and Haemostasis, 2022)
# Where a name gives a salt, the structure may show the parent alone. Read-outs that look alike come from different tables or passages of the source. No end group written: not given here.
# What was measured:
# [1] = format: in vitro ADME, human; settings: spiked 1 ng/mL, 3 hours after sampling, absence of inhibitor, n = 3
# [2] = tested on: FXIIa and PKa (contact activation-mediated BK formation); assay: Screening of serine protease inhibitors against artificial ex vivo BK formation; format: biochemical, human; settings: citrate plasma; for BK levels after 4.5 hours: 4.5 hours after sampling, n = 3
# How it was run: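 Fresh blood in citrate, with serine protease inhibitors present singly (e.g., 2 mM AEBSF), then combinations of the most promising; uninhibited plasma as reference. BK was quantified by in-house LC-MS/MS immediately (reference value) and up to 4.5 h after sampling, given as relative abundance. Samples were analysed directly without long-term storage.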
# [3] = cited from earlier work
molecule,measurement,setting,value
"RPPGFSP [BK‐(1‐7), Bradykinin 1–7]",change of spiked plasma kinin level,[1],−65.7%
"N=C(N)c1ccc2cc(OC(=O)c3ccc(N=C(N)N)cc3)ccc2c1 [nafamostat, nafamostat mesylate]",BK levels after 4.5 hours,[2],BK levels were increased
"RPPGFSPFR [BK, Bradykinin]",half-life,[3],< 1 min
hexadimethrine bromide [HDMB],BK level as % of uninhibited plasma,"[2]; tube prespiked with inhibitor, n = 3, LC-MS/MS",0.4%
"RPPGF [BK‐(1‐5), Bradykinin 1–5]",half-life,[3]; inactive metabolite,≈ 90 minutes
"NCCCC[C@H](N)C(=O)N[C@@H](CCCN=C(N)N)C(=O)N1CCC[C@H]1C(=O)N1CCC[C@H]1C(=O)NCC(=O)N[C@@H](Cc1ccccc1)C(=O)N[C@@H](CO)C(=O)N1CCC[C@H]1C(=O)N[C@@H](Cc1ccccc1)C(=O)N[C@@H](CCCN=C(N)N)C(=O)O [KBK, Kallidin]",half-life,[3],< 1 min
same,change of spiked plasma kinin level,[1],−100%
"CC(=O)N[C@@H](CC(C)C)C(=O)N[C@@H](CC(C)C)C(=O)N[C@H](C=O)CCCNC(=N)N [leupeptin, leupeptin hemisulfate]",BK levels after 4.5 hours,[2],BK levels were increased
